Only a selection was taken, and hits are over-represented in it overall.
XBP1 UPR activ – activators of adaptive arm of unfolded protein response (XBP1); activation, % at 20 µM; CHO-XBP1 luciferase reporter, IRE1-XBP1 UPR activation, luminescence; percent of tunicamycin response, DMSO as zero; AID 463104; 330,000 compounds, 0.33% hits;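 active = versus positive control, 20 µM dose yields 30% or more activation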;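 also: 100% = tunicamycin at 10 µg/mL and 0% = DMSO only wells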
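Assay system: IRE1-XBP1 luciferase reporter CHO line. Input: 1000 cells/well. Buffer or medium: F12 with 10% serum. Doses: 20 µM, 1% DMSO. Times: overnight seeding at 37 °C, 6 h compound treatment at 37 °C. Technique: Steady-Glo luciferase glow luminescence, 10 min after reagent addition.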
Dynein cargo inh – dynein cargo transport inhibition. z-score, hits read low. 220,000 compounds, 0.47% hits. 3617.4 mouse cells, GR-EGFP nuclear translocation imaging; test concentration mostly 20 µM; stimulated with dexamethasone, 1 µM; hits give low values;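 active = plate z-score of nuclear minus cytoplasmic receptor signal below a set negative limit, without overly bright fluorescence or cell loss, cut at about -3.5 in these data, passing the limit was not always enough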;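 also: z-score of nuclear minus cytoplasmic ring GR-EGFP intensity difference per well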
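Buffer or medium – tet-free medium with charcoal-stripped serum · Signal – automated 10x imaging of fixed Hoechst-stained cells · Also added – dexamethasone agonist, 1.0 µM final, for 30 min · Incubation – induction 48 h, compound 1 h, agonist 30 min · Read-out – GR-EGFP nuclear translocation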
Lmaj promast – Leishmania major promastigote growth inhibition; Leishmania major promastigotes, resazurin fluorescence viability; inhibition, % at 10 µM; 200,000 compounds, 9% hits; in the data active = inhibition above about 50%;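 also: promastigotes grown with compound for 44 hours at 28 °C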
UPR CHOP act – apoptotic UPR (CHOP) activation; CHO-CHOP luciferase reporter, luminescence; percent of tunicamycin response over DMSO baseline; activation, % at 10 µM; 330,000 compounds, 0.34% hits;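 active = at 10 µM dose, activation of 40% or more, normalized to positive control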;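 also: 100% = tunicamycin at 10 µg/mL and 0% = DMSO alone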
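System: CHO-CHOP luciferase reporter cell line; amount: 500 cells/well; buffer or medium: F12 medium containing 10% fetal bovine serum; incubation: 6 h compound exposure at 37 °C after overnight seeding; measured by: luciferase luminescence after 10 min with Steady-Glo reagent; evaluation: % reporter activation, DMSO baseline versus tunicamycin full activation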
CHOP inhibitor – inhibitors of CHOP induction in ER stress response; CHO-K1 CHOP-promoter luciferase, tunicamycin-induced, 15-18 h; inhibition, % at 10 µM; AID 2732; 220,000 compounds, 3.8% hits;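 active = compounds that reduced the stress-induced luciferase reporter signal by more than about 70% of percent inhibition, limit read from the data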;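 also: 0% = tunicamycin plus vehicle and 100% = wells without tunicamycin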
T cruzi inh – T. cruzi replication inhibition; T. cruzi beta-gal in NIH3T3, luminescence, 90 h; inhibition, % (test concentration not listed); 300,000 compounds, 1.4% hits;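 active = mean inhibition across valid replicates above about 55%, limit read from the data; inconclusive = mean below that limit but half or more replicates reach it; inactive = mean below it, under half of replicates reach it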;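 also: signal also drops with host cell toxicity which is not excluded here; 0% = plate median of DMSO wells and 100% = zero luminescence signal; higher percent means less beta-gal luminescence so fewer parasites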
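Read-out: Parasite load inhibition, % | Test system: Mouse NIH/3T3 fibroblasts infected with β-gal-expressing T. cruzi Tulahuen C4 | Amount: 5,000 cells/well | Medium: DMEM, 2% fetal bovine serum | Signal: GalScreen β-gal luminescence, detergent lysis, 60 min | Timing: 3 h attach, ≥90 h co-culture | Also added: Tulahuen C4 trypomastigotes, 5000/well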
Dynein confirm – dynein cargo transport inhibition, confirmation; calls only at 20 µM; shares compounds with Dynein cargo inh; AID 463116; 1,000 compounds, 69% hits; 3617.4 GR-EGFP nuclear translocation imaging, dexamethasone-induced;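 active = inhibition of receptor movement into the nucleus at or above a set limit in both runs, with normal cell brightness and cell count; inconclusive = limit reached in only one run, brightness and count normal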;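 also: dexamethasone at 1 µM final in well for 30 min; nuclear minus cytoplasmic GR-EGFP mean intensity difference in channel 2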
CHOP confirm – confirmation of CHOP induction inhibitors; shares compounds with CHOP inhibitor; CHO-CHOP promoter luciferase reporter, tunicamycin-induced, luminescence; inhibition, % at 10 µM; 2,100 compounds, 45% hits;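 active = mean of three repeat readings of reporter signal inhibition above a set limit, cut at about 70% in these data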;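 also: 0% = tunicamycin plus vehicle and 100% = wells lacking tunicamycin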
An asterisk follows results filed as active; i = inactive; ? = inconclusive; nt = not tested or not shown; + = active, no number; ! = a repeat was not active.

SMILES	XBP1 UPR activ	Dynein cargo inh	Lmaj promast	UPR CHOP act	CHOP inhibitor	T cruzi inh	Dynein confirm	CHOP confirm
CNC(=O)c1nnsc1S(=O)(=O)c1ccc(Cl)cc1	-10.8	-4.01*	59.0*	-10.5	107.1*	59.6*	+	113.7*
O=C(c1nnsc1S(=O)c1ccc(Cl)cc1)N1CCOCC1 (stereo unspecified)	-9.9	-4.77*	100.5*	-10.2	107.0*	62.5*	+	53.6
O=C(NC(=S)NNC(=O)c1ccccc1O)c1ccco1	nt	1.67	-0.7	nt	2.3	-9.6	nt	nt
Nc1c(C(=O)N/N=C/c2ccc(F)cc2)oc2nc(-c3ccccc3)cc(-c3ccco3)c12	4.9	-4.08	nt	13.2	100.6*	0.0	i	-1.9
Cc1cc(Sc2ncnc(N)c2[N+](=O)[O-])ncn1	-8.3	-5.68*	23.1	-9.3	106.2*	53.3	+	60.6
CCN1C/C(=C/c2ccc(OC)c(O)c2)C(=O)/C(=C/c2ccc(OC)c(O)c2)C1	-7.8	-6.29*	100.4*	38.0	99.9*	51.3	?	96.8*
Cc1nn(-c2ccccc2)c(Cl)c1CN(C(=O)CCl)c1ccc(Cl)cc1	nt	-3.9*	100.4*	nt	109.3*	15.4	+	139.5*
Cc1ccc(S(=O)(=O)N2CCCCC2CCNC(=O)C(=O)NCc2ccccc2)cc1 (stereo unspecified)	-1.0	nt	nt	-1.2	nt	19.0	nt	nt
Cn1c(=O)c([N+](=O)[O-])c(Cl)c2ccccc21	nt	-6.31*	-4.6	nt	108.1*	88.0*	+	140.8*
Cc1ccc(S(=O)(=O)N[C@@H](Cc2ccccc2)C(=O)CCl)cc1	-4.7	-4.49*	-5.5	7.5	107.6*!	nt	i	-261.1
CNC(=O)[C@H]1O[C@@H](n2cnc3c(NCc4cccc(I)c4)ncnc32)C(O)[C@H]1O (stereo partly specified)	nt	nt	nt	nt	17.6	nt	nt	nt
Nc1cccc2c1C(=O)N(C(=O)/C=C/c1ccc(F)cc1)C2=O	0.6	-4.67*	-3.6	5.0	102.9*	-5.8	+	-110.9
Cn1c(-c2ccccc2)c(C(=O)CCl)c2ccccc21	nt	-3.76*	97.9*	nt	107.5*	70.8*	+	46.3
CCOc1c(CNCCN2CCOCC2)cccc1OC	-2.3	0.677	-0.2	-1.5	7.4	-5.1	nt	nt
Cc1ccc(S(=O)(=O)Nc2cc(C)c(O)c(Sc3n[nH]c(C)n3)c2)cc1	-1.8	nt	nt	1.6	nt	-2.3	nt	nt
COc1ccc(/C=C(/C(=O)c2cccs2)N2C=CC=CC2=C(C#N)C#N)cc1	nt	-3.64*	0.2	nt	104.9*	3.5	?	108.8*
COc1ccc(C(=O)CN2C3=NCCCN3c3ccccc32)cc1OC	-2.4	0.0146	-7.9	-0.1	-4.8	-9.1	nt	nt
O=[N+]([O-])c1c(NCCCO)cc(Sc2nc3ccccc3s2)c2nonc12	-7.3	-4.13*	26.3	-9.1	109.4*	31.5	+	71.4*
CCc1ccccc1NC(=O)CN1CCN(C(=O)CCC(=O)N2CCC(c3ccccc3)=N2)CC1	-1.5	nt	nt	-0.1	nt	nt	nt	nt
Cc1nc(COC(=O)c2cc(O)c3ccccc3c2O)cs1	nt	-3.61*	3.2	nt	103.8*	-8.7	i	119.7*
S=c1[nH]nc(-c2ccccn2)n1/N=C/c1ccco1	-3.4	-0.365	nt	-0.9	1.3	-7.9	nt	nt
CCOC(=O)c1nc(S(C)(=O)=O)ncc1Cl	-8.5	-5.13*	-1.8	-6.6	nt	21.4	i	92.3*
COc1ccc(C(C(=O)NC2CCCCC2)N(C(=O)CCl)c2cccc(Cl)c2)cc1 (stereo unspecified)	nt	-3.86*	100.3*	nt	105.8*	8.1	+	104.3*
CCN1CCN(C(=O)C2CCC(=O)N(Cc3cccc(C(F)(F)F)c3)C2)CC1 (stereo unspecified)	-1.1	nt	nt	1.5	nt	-5.9	nt	nt
CC(C)CC(=O)N1CCN(C(=O)c2ccc(-c3ccccc3)cc2)CC1	-6.5	nt	nt	-1.7	nt	0.3	nt	nt
SMILES	XBP1 UPR activ	Dynein cargo inh	Lmaj promast	UPR CHOP act	CHOP inhibitor	T cruzi inh	Dynein confirm	CHOP confirm
C=CCn1c(SCC(=O)NCC2CCCO2)nc2scc(-c3ccco3)c2c1=O (stereo unspecified)	0.3	-0.188	4.3	2.3	40.8	-6.3	nt	nt
CN(c1ccccc1)c1ccc(/C=C/[N+](=O)[O-])cc1	nt	-3.55*	100.3*	nt	109.8*	33.4	i	-96.5
N#CC1=C(N)C(C#N)(C#N)C(c2ccncc2)C2CN(C(=O)OCc3ccccc3)CC=C12 (stereo unspecified)	10.0	-4.01	-0.5	10.8	9.5	-14.8	i	nt
CC(C(=O)Nc1cccc(S(=O)(=O)N2CCOCC2)c1)N1CCN(C)CC1 (stereo unspecified)	1.0	nt	nt	1.0	nt	-0.8	nt	nt
Cc1nc([N+](=O)[O-])c(Br)n1Cc1ccc(Cl)c(Cl)c1	nt	-4.17*	100.5*	nt	104.8*	43.7	+	3.0
CC(C)(C)C(=O)Cn1ncc(Br)c(Br)c1=O	nt	-4.37*	55.8*	nt	104.5*	61.3*	+	84.8*
CCOC(=O)c1ccccc1NC(=O)COC(=O)c1cc([N+](=O)[O-])ccc1N1CCOCC1	3.3	nt	nt	-0.1	nt	11.9	nt	nt
O=C1N=C2N(CCN3CCCCC3)c3ccccc3N2/C1=C\c1ccc([N+](=O)[O-])o1	nt	-4.02*	100.4*	nt	107.1*	nt	+	-27.3
CCSc1nc2ccccc2n1C(=O)/C=C\c1ccc(OC)c(OC)c1	-2.2	-4.33*	89.7*	1.7	110.3*	-20.0	+	111.4*
COc1cccc2c1C(=O)CC1C2CCC2CC(=O)CCC21C (stereo unspecified)	-1.9	nt	nt	1.0	nt	-4.7	nt	nt
COc1ccc2c(c1)c1ccc3c(c1n2C)C(=O)C=CC3=O	-10.6	-5.77*	nt	-1.7	103.9*	nt	+	41.3
O=C(c1nnsc1S(=O)(=O)c1ccc(Cl)cc1)N1CCOCC1	-5.7	-6*	100.0*	28.3	102.5*	17.8	+	94.8*
COc1ccc(C)cc1S(=O)(=O)n1cnc2ccccc21	-6.0	nt	nt	-0.7	nt	12.0	nt	nt
Cc1cc(Sc2nc(N)ncc2[N+](=O)[O-])ncn1	-6.5	-5.01*	16.6	-8.8	105.9*	61.3*	+	26.1
Cc1ccc(C(C)C)c(OCC(=O)NN=C(CCl)CCl)c1	-1.8	-4.57*	nt	9.7	106.2*	nt	+	7.6
CC(C)Cn1c(N)c(C(=O)COC(=O)c2cc(S(=O)(=O)N3CCOCC3)ccc2Br)c(=O)n(C)c1=O	2.5	nt	nt	2.8	nt	nt	nt	nt

Bioassay records: PubChem, several laboratories
